For data set [1], the system named is NCI-H1975. Nature of the data set: Antitumor activity against human NCI-H1975 cells xenografted in po dosed SCID nude mouse assessed as tumor growth inhibition administered qd after 14 days. It counts as functional, organism-based. The method in brief: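 SCID mice (6 weeks) were given H1975 cells subcutaneously in the right flank at 2 × 10^6 per mouse. At 200−300 mm3, n = 5 per group were randomized to daily oral vehicle or compound at 10 or 30 mg/kg for 14 days. Vehicle: 1% DMSO, 5% EtOH, 15% castor oil, 79% H2O. Tumors (W²·L/2) and body weight were measured every other day; TGI was calculated against vehicle controls.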
A general note: Xenograft models place foreign cells or tissue in a host animal.

The nature of data set [2]: Antiproliferative activity against human H460 cells expressing wild-type EGFR after 72 hrs by MTS assay. As to conditions: NCI-H460, 72 h. It counts as cell-based. The gist of the method: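 MTS proliferation assay: cells exposed to compound for 72 h at six concentrations (0.1 nM to 10 μM), each concentration run six times. Cell number per line set to give an absorbance of 0.5–1.2 at […]. IC50 from a nonlinear sigmoidal dose–response fit. Values are means of at least three independent experiments.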
(Tetrazolium assays rely on reduction of a dye to a coloured formazan, in cell work by metabolically active cells.)

The target in data set [3] is Proto-oncogene tyrosine-protein kinase receptor Ret (Homo sapiens) (UniProt P07949). In words: Binding affinity to RET (unknown origin).
Data set [4] addresses Platelet-derived growth factor receptor beta (Homo sapiens) (UniProt P09619). In words: Binding affinity to PDGFRbeta (unknown origin).
Data set [5] addresses T1, Dual specificity mitogen-activated protein kinase kinase 5 (Homo sapiens) (UniProt Q13163).
T1 sequence (whole entry): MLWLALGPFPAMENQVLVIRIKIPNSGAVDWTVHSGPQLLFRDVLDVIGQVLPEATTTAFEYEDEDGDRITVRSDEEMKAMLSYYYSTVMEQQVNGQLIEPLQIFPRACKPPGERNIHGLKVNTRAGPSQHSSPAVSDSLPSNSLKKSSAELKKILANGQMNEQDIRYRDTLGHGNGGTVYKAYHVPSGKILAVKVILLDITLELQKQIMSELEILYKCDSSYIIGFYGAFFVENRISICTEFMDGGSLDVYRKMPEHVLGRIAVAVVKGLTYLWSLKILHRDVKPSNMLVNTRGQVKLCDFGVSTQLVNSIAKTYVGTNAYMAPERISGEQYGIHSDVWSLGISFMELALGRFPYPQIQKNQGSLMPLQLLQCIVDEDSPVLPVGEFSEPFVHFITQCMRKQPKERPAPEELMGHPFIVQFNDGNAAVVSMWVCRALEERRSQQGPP
In words: Binding affinity to MEK5 (unknown origin).

For data set [6], the target named is T2, Tyrosine-protein kinase JAK3 (Homo sapiens) (UniProt P52333).
T2 sequence (whole entry): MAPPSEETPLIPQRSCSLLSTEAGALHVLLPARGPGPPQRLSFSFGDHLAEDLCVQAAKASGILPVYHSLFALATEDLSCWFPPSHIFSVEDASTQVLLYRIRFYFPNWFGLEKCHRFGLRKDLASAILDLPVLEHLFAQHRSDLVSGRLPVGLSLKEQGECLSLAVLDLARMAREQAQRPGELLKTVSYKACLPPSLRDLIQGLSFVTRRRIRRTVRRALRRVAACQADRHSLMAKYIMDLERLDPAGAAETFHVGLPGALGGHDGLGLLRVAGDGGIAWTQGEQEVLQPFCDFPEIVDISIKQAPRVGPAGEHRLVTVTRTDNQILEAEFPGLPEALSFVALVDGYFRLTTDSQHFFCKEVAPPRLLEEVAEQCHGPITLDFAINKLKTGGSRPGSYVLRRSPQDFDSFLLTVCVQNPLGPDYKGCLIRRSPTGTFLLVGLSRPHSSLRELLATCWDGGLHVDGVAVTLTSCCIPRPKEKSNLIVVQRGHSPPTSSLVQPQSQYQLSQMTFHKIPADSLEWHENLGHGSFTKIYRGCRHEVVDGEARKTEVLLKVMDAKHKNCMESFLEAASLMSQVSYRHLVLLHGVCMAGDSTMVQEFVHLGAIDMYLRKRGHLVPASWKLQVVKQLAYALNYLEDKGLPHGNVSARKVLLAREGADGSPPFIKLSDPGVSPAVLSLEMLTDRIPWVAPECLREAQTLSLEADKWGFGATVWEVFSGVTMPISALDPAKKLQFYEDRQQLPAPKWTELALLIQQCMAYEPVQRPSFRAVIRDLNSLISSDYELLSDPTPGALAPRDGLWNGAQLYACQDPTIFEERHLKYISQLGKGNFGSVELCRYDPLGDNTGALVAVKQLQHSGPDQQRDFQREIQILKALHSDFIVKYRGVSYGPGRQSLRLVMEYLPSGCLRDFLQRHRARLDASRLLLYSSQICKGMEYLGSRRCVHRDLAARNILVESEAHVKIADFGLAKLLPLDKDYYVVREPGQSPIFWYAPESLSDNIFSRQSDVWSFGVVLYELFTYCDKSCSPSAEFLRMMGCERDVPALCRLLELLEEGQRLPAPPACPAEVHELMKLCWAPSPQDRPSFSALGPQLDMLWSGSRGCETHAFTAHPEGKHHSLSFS
Nature of the data set: Binding affinity to JAK3 (unknown origin).

Data set [7] addresses Tyrosine-protein kinase BTK (Homo sapiens) (UniProt Q06187). In words: Binding affinity to BTK (unknown origin).
Data set [8] deals with Tyrosine-protein kinase ABL1 (Homo sapiens) (UniProt P00519). Nature of the data set: Binding affinity to ABL1 (unknown origin).
For data set [9], the target named is Epidermal growth factor receptor (Homo sapiens, UniProt P00533, L858R). In words: Inhibition of EGFR L858R mutant (unknown origin). It counts as protein assay.
Chain of Epidermal growth factor receptor (Homo sapiens, UniProt P00533, L858R) (P00533 25-1210 L858R limits assumed): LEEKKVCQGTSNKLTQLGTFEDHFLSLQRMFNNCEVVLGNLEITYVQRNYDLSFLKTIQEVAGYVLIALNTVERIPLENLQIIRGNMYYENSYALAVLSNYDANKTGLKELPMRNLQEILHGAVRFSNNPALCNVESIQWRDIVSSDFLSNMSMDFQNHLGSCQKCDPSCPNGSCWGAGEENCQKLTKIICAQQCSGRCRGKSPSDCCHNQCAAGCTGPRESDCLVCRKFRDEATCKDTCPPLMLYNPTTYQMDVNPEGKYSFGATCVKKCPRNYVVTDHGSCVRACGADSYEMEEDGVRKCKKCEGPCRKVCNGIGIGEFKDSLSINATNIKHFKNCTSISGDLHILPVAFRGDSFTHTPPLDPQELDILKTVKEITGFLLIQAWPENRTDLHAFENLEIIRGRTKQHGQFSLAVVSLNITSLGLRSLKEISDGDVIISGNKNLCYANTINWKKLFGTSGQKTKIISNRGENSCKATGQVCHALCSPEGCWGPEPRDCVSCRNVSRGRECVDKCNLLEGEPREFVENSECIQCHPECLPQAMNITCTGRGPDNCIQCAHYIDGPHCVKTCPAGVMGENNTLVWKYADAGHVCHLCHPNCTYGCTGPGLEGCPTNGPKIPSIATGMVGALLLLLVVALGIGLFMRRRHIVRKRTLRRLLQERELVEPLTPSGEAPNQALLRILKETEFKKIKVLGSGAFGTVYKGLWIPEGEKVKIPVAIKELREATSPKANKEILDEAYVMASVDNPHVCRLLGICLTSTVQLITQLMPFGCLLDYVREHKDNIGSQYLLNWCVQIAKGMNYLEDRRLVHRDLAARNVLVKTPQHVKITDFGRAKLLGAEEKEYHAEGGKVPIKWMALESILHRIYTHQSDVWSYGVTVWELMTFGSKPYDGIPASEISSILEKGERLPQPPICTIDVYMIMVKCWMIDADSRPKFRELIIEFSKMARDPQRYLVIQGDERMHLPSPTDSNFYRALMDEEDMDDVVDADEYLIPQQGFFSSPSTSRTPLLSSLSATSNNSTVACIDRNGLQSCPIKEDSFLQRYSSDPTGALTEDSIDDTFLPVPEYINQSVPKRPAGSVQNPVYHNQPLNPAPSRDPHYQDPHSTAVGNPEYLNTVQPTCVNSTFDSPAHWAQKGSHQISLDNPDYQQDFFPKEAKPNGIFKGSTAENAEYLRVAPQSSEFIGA
The test system of data set [10] is NCI-H1975. Nature of the data set: Effect on GADPH protein level in human NCI-H1975 cells at 3 to 330 nM after 2 hrs by Western blotting analysis. Type of data set: functional, cell-based. Background: In western blotting, separated proteins are transferred to a membrane and probed.
Data set [11] in a line: Oral bioavailability in Sprague-Dawley rat at 25 mg/kg by LC/MS analysis. Type of data set: ADME, organism-based. As to conditions: in vivo. The gist of the method:
(§1)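 Male Sprague-Dawley rats (180−220 g), n = 4 per route, single iv dose 5 mg/kg or oral gavage 25 mg/kg. Vehicle was 2% DMSO, 4% EtOH, 4% castor oil, 90% H2O. Orbital sinus blood was taken from 2 min to 72 h into heparinized tubes. Plasma levels were measured by LC/MS with propranolol internal standard and analysed by pharmacokinetic modelling.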

Data set [12] is described as follows: AUC (0 to infinity) in Sprague-Dawley rat at 25 mg/kg, po by LC/MS analysis. It counts as ADME, organism-based. Also noted: dose 25 mg/kg, route oral, time infinity. As to conditions: plasma. The gist of the method: as §1
Data set [13] is described as follows: Cmax in Sprague-Dawley rat at 5 mg/kg, iv by LC/MS analysis. Type of data set: ADME, organism-based. Also noted: dose 5 mg/kg, route intravenous. As to conditions: in vivo. The method in brief: as §1
The nature of data set [14]: Thermodynamic aqueous solubility of the compound in PBS buffer at pH 6.8 after 24 hrs by HPLC analysis. It counts as physicochemical. As to conditions: PBS buffer, pH 6.8; read-out: Therm_solubility. The method in brief:
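Compound was shaken in aqueous buffer at pH 6.8 for 24 h at ambient temperature; dissolved concentration was measured by HPLC.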

Data set [15] addresses Epidermal growth factor receptor (Homo sapiens, UniProt P00533, L858R/T790M). In words: Inhibition of EGFR L858R/T790M double mutant (unknown origin) after 1.5 hrs by FRET-based Z'-Lyte assay. It counts as protein assay.
The subject of data set [16] is Epidermal growth factor receptor (Homo sapiens), P00533 [L858R,T790M]. As to conditions: NCI-H1975, 33 nM.

In brackets after ≈: the same amount, converted by molar mass. Activity calls are given as the source filed them. The calls are words filed in the database; no cut-off is given here.

Chain of Tyrosine-protein kinase BTK (Homo sapiens) (Q06187 whole entry): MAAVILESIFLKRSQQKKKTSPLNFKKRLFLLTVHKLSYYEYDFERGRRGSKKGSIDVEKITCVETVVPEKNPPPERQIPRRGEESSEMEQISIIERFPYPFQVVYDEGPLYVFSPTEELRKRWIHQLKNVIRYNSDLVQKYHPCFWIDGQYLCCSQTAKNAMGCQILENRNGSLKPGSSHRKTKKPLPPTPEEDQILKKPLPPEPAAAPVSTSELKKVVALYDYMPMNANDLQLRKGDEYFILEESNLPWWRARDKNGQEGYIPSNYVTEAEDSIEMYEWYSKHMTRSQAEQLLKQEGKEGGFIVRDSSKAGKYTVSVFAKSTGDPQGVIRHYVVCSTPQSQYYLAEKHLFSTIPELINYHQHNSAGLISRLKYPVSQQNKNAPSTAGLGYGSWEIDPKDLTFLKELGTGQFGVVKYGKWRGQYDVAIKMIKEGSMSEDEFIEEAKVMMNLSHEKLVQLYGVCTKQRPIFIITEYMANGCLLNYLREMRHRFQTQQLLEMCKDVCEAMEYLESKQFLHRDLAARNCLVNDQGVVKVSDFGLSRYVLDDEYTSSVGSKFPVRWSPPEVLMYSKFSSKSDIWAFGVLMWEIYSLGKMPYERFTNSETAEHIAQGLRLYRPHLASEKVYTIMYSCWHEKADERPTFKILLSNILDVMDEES
Chain of Epidermal growth factor receptor (Homo sapiens, UniProt P00533, L858R/T790M) (P00533 25-1210 T790M/L858R limits assumed): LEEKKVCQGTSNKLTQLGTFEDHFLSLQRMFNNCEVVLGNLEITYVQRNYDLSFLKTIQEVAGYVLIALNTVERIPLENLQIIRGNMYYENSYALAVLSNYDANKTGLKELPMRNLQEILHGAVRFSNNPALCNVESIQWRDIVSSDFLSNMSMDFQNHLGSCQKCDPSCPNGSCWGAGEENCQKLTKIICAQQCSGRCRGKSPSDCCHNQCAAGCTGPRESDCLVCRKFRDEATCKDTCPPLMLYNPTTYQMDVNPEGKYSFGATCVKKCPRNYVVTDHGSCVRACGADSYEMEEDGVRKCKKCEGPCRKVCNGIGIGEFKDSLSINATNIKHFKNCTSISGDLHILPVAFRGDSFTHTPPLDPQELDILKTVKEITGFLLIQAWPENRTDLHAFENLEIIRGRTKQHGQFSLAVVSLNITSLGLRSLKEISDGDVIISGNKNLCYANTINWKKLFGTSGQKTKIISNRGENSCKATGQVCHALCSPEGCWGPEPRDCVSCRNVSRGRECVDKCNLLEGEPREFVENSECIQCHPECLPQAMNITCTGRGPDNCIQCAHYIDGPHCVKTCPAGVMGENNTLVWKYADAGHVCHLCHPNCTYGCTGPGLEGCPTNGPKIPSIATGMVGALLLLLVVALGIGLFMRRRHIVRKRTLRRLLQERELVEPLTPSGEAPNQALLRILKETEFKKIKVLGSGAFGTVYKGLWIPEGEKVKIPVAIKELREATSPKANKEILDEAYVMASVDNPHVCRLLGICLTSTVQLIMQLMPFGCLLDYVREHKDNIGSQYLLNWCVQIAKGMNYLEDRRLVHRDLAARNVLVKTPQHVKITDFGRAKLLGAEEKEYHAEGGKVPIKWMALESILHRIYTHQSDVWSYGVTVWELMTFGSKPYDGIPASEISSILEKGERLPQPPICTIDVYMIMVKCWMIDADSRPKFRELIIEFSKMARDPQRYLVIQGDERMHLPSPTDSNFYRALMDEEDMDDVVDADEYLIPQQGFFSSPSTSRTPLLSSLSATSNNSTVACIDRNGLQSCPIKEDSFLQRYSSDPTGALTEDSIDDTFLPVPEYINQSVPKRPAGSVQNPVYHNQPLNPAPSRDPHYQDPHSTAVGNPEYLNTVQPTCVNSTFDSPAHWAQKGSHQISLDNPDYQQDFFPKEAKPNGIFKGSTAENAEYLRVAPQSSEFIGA
Chain of Epidermal growth factor receptor (Homo sapiens), P00533 [L858R,T790M] (P00533 whole entry T790M/L858R, looked up): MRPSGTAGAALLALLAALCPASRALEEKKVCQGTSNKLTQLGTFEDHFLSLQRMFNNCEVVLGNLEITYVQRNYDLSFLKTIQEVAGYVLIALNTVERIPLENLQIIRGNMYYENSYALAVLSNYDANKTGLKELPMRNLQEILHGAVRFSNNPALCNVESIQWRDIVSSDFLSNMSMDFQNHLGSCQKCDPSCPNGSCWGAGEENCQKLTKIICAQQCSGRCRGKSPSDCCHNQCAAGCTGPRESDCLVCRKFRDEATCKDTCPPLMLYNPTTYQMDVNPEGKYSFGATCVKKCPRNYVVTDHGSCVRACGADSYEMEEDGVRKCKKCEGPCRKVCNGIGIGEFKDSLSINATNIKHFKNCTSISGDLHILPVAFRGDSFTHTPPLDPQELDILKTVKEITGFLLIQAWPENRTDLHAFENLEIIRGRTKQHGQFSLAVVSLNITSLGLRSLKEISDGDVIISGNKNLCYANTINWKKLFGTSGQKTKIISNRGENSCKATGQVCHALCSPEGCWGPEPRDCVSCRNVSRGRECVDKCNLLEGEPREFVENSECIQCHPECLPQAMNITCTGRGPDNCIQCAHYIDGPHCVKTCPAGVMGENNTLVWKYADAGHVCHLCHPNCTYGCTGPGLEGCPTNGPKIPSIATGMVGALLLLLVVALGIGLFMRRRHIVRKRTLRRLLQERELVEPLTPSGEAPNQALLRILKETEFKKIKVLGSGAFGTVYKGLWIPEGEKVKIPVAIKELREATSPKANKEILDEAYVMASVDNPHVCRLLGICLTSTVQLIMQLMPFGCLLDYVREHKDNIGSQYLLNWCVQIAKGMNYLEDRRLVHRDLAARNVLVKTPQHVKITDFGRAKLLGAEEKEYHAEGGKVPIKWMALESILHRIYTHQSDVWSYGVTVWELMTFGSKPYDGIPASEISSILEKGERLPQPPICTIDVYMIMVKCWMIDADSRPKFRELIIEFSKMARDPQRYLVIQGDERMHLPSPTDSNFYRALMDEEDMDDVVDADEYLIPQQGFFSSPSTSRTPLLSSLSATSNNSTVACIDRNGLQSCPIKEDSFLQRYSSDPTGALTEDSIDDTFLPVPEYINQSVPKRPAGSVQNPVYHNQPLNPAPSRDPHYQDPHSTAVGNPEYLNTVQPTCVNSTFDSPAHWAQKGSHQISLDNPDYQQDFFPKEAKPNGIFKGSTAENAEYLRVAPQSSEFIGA

The term IC50 denotes the concentration needed to halve the response being measured. A higher IC50 goes with a need for much substance. The term bioavailability denotes the share of a dose that reaches the circulation, judged against a reference dose that is usually intravenous. As usually defined, the AUC(0-inf) is total exposure, with the tail of the curve extrapolated. A high value points to high exposure. The term Cmax denotes the maximum level reached in the sampled fluid or tissue. With `C=CC(=O)N1CC[C@H](N2C(=O)N(c3ccccc3)Cc3cnc(Nc4ccc(N5CCN(C)CC5)c(C)c4)nc32)C1`, the TGI result with NCI-H1975 [1] is “Dose-dependent effect”. For the same molecule, the IC50 in data set [2] was 16000 nM; in data set [9] it was 3 nM; in data set [15], 9.2 nM. For the same molecule, the outcome in data set [3], in [4], in data set [5], in [6], in data set [7] and in data set [8] was Active. Besides, the outcome with NCI-H1975 [10] was inactive. The molecule further registered a bioavailability in [11] of 30%. Moreover, the AUC(0-inf) in [12] was determined as 2490 ng·h/mL. In [13], this molecule gave a Cmax of 3980 ng/mL. The solubility thermodynamic at 24 h in data set [14] is 1270 µg/mL (≈ 2290 µM). Moreover, the inhibition result in data set [16] is “Active”.

These data come from ChEMBL document CHEMBL3085739, “Design, synthesis, and biological evaluation of 2-oxo-3,4-dihydropyrimido[4,5-d]pyrimidinyl derivatives as new irreversible epidermal growth factor receptor inhibitors with improved pharmacokinetic properties” (J Med Chem, 2013).
